Test results from ChEMBL document CHEMBL1139359, “Novel chemotactic For-Met-Leu-Phe-OMe (fMLF-OMe) analogues based on met residue replacement by 4-amino-proline scaffold: synthesis and bioactivity” (2009).
Activity calls are given as the source filed them. The rule behind the calls is not given here.

Key:
[1] = tested on: Neutrophil; test: Induction of chemotactic activity in human neutrophil at 0.1 nM; type: functional
Outline: (§1)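 Neutrophils from healthy donors were purified by dextran sedimentation, Ficoll-Paque centrifugation and hypotonic red-cell lysis, then held in KRPG pH 7.4. Peptide placed in lower well of a 48-well microchemotaxis chamber, diluted in KRPG with 1 mg/mL BSA, tested at 10^–13 to 10^–5 M. Migration into filter scored by leading-front method. C.I. = (test − buffer migration)/buffer migration. Mean of six experiments run in duplicate.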

[2] = tested on: Neutrophil; test: Induction of superoxide anion radicals production in human neutrophil at 10 uM; type: functional
Outline: (§2)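 Donor neutrophils (dextran/Ficoll/hypotonic lysis, KRPG pH 7.4) pretreated with 5 µg/mL cytochalasin B for 5 min. Peptide then added at 10^–10–5·10^–5 M at 37 °C in microplate reader. Cytochrome c reduction read as absorbance difference 550 vs 468 nm (absorptivity 18.5 mmol^–1 cm^–1). Expressed as net nmol O2− per 10^6 cells per 5 min, mean of six experiments in duplicate.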

[3] = tested on: Neutrophil; test: Induction of lysozyme release in human neutrophil at 1 uM; type: functional
Outline: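 Cells at 3×10^6/well, in triplicate wells, preincubated with 5 µg/mL cytochalasin B at 37 °C for 15 min, then peptide (final 10^–10–5·10^–5 M) for 15 min. Plates spun 400g for 5 min. Supernatant lysozyme measured nephelometrically as rate of Micrococcus lysodeikticus cell-wall lysis at 465 nm. Expressed as net % of total content released by 0.1% Triton X-100. Mean of five experiments in duplicate.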

[4] = tested on: Neutrophil; test: Inhibition of fMLF-OMe-induced lysozyme release in human neutrophil assessed as lysis of Micrococcus lysodeikticus cell wall by nephelometry; type: functional, cell-based
[5] = tested on: Neutrophil; test: Induction of chemotactic activity in human neutrophil assessed as chemotactic index at 1 nM; type: functional; outline: as §1
[6] = tested on: Neutrophil; test: Induction of superoxide anion radicals production in human neutrophil at 1 uM; type: functional; outline: as §2
[7] = tested on: Neutrophil; test: Inhibition of fMLF-OMe-induced chemotactic index in human neutrophil at 100 uM; type: functional; parameters: Activity: scale not given: the % may be the effect or the level left; settings: for inhibition at 100 µM: Homo sapiens, Neutrophil
Outline: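 Human neutrophils, chemotaxis toward 10 nM fMLF-OMe in microchemotaxis chamber, measured with increasing concentrations of test peptide. Inhibition scored on chemotactic index (test − buffer migration over buffer migration), with migration assessed by leading-front method.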

[8] = tested on: Neutrophil; test: Inhibition of fMLF-OMe-induced superoxide anion radicals production in human neutrophil; type: functional, cell-based

Row | Compound | Activity [1] | Activity ([2]; in the assay text read “1 uM” for “10 uM”) | Activity [3] | Activity [4] | Activity [5] | Activity [6] | Activity [2] | inhibition at 100 µM [7] | Activity [8] | Activity [7]
1 | COC(=O)[C@H](Cc1ccccc1)NC(=O)[C@H](CC(C)C)NC(=O)[C@@H]1C[C@H](NC=O)CN1C=O | 0.7 | 4 nmol | 24% | inactive |  |  |  |  |  | 
2 | COC(=O)[C@H](Cc1ccccc1)NC(=O)[C@H](CC(C)C)NC(=O)[C@H](CCSC)NC=O |  |  | 60% |  | 1.1 | 52 nmol |  |  |  | 
3 | COC(=O)[C@H](Cc1ccccc1)NC(=O)[C@H](CC(C)C)NC(=O)[C@@H]1C[C@@H](NC=O)CN1C=O | 0.75 |  | 15% | inactive |  | 5 nmol |  |  |  | 
4 | COC(=O)[C@H](Cc1ccccc1)NC(=O)[C@H](CC(C)C)NC(=O)[C@@H]1C[C@H](NC(=O)OC(C)(C)C)CN1C(=O)OC(C)(C)C |  |  | 12% | inactive | 0.4 |  | 14.6 nmol | 60% |  | 
5 | COC(=O)[C@H](Cc1ccccc1)NC(=O)[C@H](CC(C)C)NC(=O)[C@@H]1C[C@H](NC=O)CN1C(=O)OC(C)(C)C |  |  | 12% |  | 0.34 |  | 2 nmol |  | inactive | 
6 | COC(=O)[C@H](Cc1ccccc1)NC(=O)[C@H](CC(C)C)NC(=O)[C@@H]1C[C@@H](NC(=O)OC(C)(C)C)CN1C(=O)OC(C)(C)C | 0.45 |  | 18% | inactive |  |  | 2 nmol | 60% |  | 
7 | COC(=O)[C@H](Cc1ccccc1)NC(=O)[C@H](CC(C)C)NC(=O)[C@@H]1C[C@@H](NC=O)CN1C(=O)OC(C)(C)C |  |  | 13% |  | 0.4 |  | 1 nmol |  | inactive | 73%
